Bioassay records deposited in PubChem BioAssay by The Scripps Research Institute Molecular Screening Center.
TAAR1 antagonist: human TAAR1 antagonists, primary screen, Fluo-8 calcium fluorescence, CHO RD-HGA16 cells | Trace amine-associated receptor 1 (Homo sapiens), Q96RJ0 | antagonist | inhibition, % at 3 µM | 360,000 tested, 1.5% active;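 active = inhibition above a per-plate cutoff, the mean inhibition of test compounds on that plate plus 3 SD, cut at about 49% in these data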;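 note: 0% = DMSO plus EC80 beta-PEA response and 100% = DMSO alone without agonist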
Target sequence (Q96RJ0 whole entry, looked up): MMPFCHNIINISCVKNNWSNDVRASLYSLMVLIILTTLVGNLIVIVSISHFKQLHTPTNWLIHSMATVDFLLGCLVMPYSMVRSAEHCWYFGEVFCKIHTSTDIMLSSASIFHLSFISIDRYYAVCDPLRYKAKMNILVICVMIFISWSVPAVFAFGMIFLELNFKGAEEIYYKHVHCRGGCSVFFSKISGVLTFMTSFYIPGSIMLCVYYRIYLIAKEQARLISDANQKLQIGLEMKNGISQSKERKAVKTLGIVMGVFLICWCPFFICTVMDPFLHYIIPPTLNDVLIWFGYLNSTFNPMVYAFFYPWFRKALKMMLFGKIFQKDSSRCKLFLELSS
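test system = CHO RD-HGA16 cells bearing hTAAR1 | replication = singlicate | controls = DMSO-only wells and EC80 β-PEA-stimulated wells | reagent = EC80 β-phenethylamine stimulus | read-out basis = percent inhibition of PEA-evoked calcium signal, max/basal emission ratio | schedule = seeding 17-24 h prior, 75-min 37 °C, 30-min RT dye loading | signal = kinetic Fluo-8 calcium fluorescence measurement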
OXTR ag: human OXTR agonists, primary screen, fluorescence, CHO-OTR cells, Fluo-8 calcium; Fluo-8 calcium fluorescence; normalized: DMSO 0%, oxytocin 100%; activation, % at 3 µM; 320,000 tested, 0.32% active; AID 2435, 2010;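 active = activation above the mean of all tested compounds plus 3 SD, cutoff set per screening run, cut at about 20% in these data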;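 note: peak over basal fluorescence ratio from a 100 s FLIPR kinetic read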
Target sequence (P30559 whole entry, looked up): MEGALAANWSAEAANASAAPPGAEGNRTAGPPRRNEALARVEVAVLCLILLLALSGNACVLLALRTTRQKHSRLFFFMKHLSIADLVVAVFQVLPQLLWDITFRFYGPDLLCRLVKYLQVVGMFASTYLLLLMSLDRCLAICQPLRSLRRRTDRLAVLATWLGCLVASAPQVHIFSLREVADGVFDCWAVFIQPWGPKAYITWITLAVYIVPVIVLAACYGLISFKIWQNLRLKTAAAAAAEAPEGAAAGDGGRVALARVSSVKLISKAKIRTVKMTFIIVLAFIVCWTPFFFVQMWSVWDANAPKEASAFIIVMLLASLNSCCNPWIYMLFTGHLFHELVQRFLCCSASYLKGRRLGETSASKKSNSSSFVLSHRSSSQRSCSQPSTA
OXTR potentiate: human OXTR potentiators, primary screen, fluorescence, CHO-OTR cells, Fluo-8 calcium; Oxytocin receptor (Homo sapiens), P30559; Fluo-8 calcium fluorescence, potentiator mode; 0% = oxytocin EC15, 100% = EC100; activation, % at 3 µM; 320,000 tested, 0.061% active;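 active = activation above that plate's cutoff, the mean activation of tested compounds plus 3 SD, cut at about 6.6% in these data, passing the limit was not always enough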;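 note: 100% uses oxytocin at 75 nM as the full agonist control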
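Material: CHO-OTR cells, human receptor; compound dosing: single dose, 3.0 µM nominal final compound concentration; schedule: 6 min compound pre-incubation at room temperature, 100 s kinetic read; measured by: kinetic Fluo-8 calcium fluorescence; read-out basis: % activation vs EC15 and EC100 oxytocin; controls: EC15 oxytocin alone as 0%, 75 nM oxytocin as 100%; replicates: singlicate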
TAAR1 agonist: human TAAR1 agonists, primary screen, Fluo-8 calcium fluorescence, CHO RD-HGA16 cells | 360,000 tested, 0.99% active | AID 624467, 2012 | Trace amine-associated receptor 1 (Homo sapiens), Q96RJ0 | activation, % at 3 µM | vehicle wells 0%, saturating PEA agonist 100%;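 active = activation above the mean activation of all test compounds in the run plus 3 SD, cut at about 38% in these data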
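Assay system – CHO-derived RD-HGA16 cells with stable Gα16 and human TAAR1 · Compound dosing – one-point dosing at 3 µM (nominal) · Incubation – 17-24 h seeding, 75 min 37 °C dye, 30 min RT · Measured by – kinetic Fluo-8 calcium fluorescence · Control set – DMSO vehicle as 0%, PEA at EC100 as 100% · Repeats – single well for each compound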
V1aR counter: agonists of human V1a receptor, primary screen, counter-screen for OXTR agonist project, fluorescence, CHO-V1R cells; Vasopressin V1a receptor (Homo sapiens), P37288; Fluo-8 calcium fluorescence, agonist mode; 0% DMSO, 100% 3 nM vasopressin; activation, % at 3 µM; 320,000 tested, 0.25% active;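 active = activation above the mean activation of all tested compounds plus 3 SD, per screening run, cut at about 20% in these data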;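 note: signal is peak over basal fluorescence ratio across a 100 second FLIPR read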
* = called active by the depositor; · = no result given. Sampled rows, rich in hits. Any-hit rate of the full collection: about 2.3%.

SMILES | TAAR1 antagonist | OXTR ag | OXTR potentiate | TAAR1 agonist | V1aR counter
CN(c1ccccc1)S(=O)(=O)c1ccc(-c2ccccc2)cc1 | 51.8* | 2.6 | -5.1 | 5.7 | 0.7
CC1CCN(C(=O)C2CCCN(c3ncnc4c3nc3n4CCCCC3)C2)CC1 (centres undefined) | -16.3 | -1.9 | -7.8 | -0.8 | -1.3
CCOC(=O)C1CCCN(C(=O)C2c3ccccc3Oc3ccccc32)C1 (centres undefined) | 8.0 | 43.7* | -4.5 | 13.4 | 34.8*
COc1ccccc1-c1cccc(-c2nc(C(=O)Nc3nccs3)cc3c2[C@@H](CCO)N(C(C)=O)C3)c1 | 54.3* | · | · | 19.8 | ·
Cc1ccc2c(c1)C(=O)C(=O)N2Cc1ccc(C(F)(F)F)cc1 | 55.5* | -0.2 | -5.4 | 13.6 | 0.9
Cc1ccccc1CS(=O)(=O)CC(O)CN1CCCC1=O (centres undefined) | -8.2 | 0.0 | -10.6 | 2.1 | 0.9
Cc1cnc(NC(=O)Nc2ccc(Cl)cc2)s1 | 20.8 | 4.2 | -13.2 | 39.8* | 4.6
COc1ccccc1N1CCN(CC(=O)Nc2ccccc2C(=O)NC(C)c2ccccc2)CC1 (centres undefined) | 58.7* | 4.5 | -8.6 | 32.2 | 2.3
CC1CC(C)CN(C(=O)CSc2nc(Cc3cccs3)nc3ccccc23)C1 (centres undefined) | 49.6* | -1.2 | -7.7 | 5.2 | -1.5
O=C(O)c1ccc(N/N=C/c2ccc(-c3cccc(Cl)c3)o2)cc1 | 31.5 | 18.4 | -11.2 | 35.3 | 12.9
CCN(CC)CCNC(=O)c1ccc(NC(=O)c2ccc(COc3ccccc3)cc2)cc1 | 52.1* | · | · | 4.1 | ·
O=C(NCc1cccs1)c1cc(-c2ccc(O)cc2)on1 | 1.5 | 10.6 | -14.3 | 40.8* | 9.9
COc1cccc(N=Nc2ccc3cccnc3c2O)c1 | 73.7* | 5.5 | -8.2 | 37.3 | 1.7
Cc1ccc(C(C)C)c(OCCNCc2ccccc2)c1 | 27.1 | 8.6 | -9.9 | 22.9 | 9.7
CCc1ccc(CNC(=O)CCC(=O)n2ncc3cc(C)ccc32)cc1 | 11.6 | 0.8 | -2.4 | 46.6* | -0.2
COC(=O)[C@]12CCCCC=C1N(Cc1ccc3c(c1)OCO3)C(=O)[C@H](CC(=O)N1CCCCC1)C2 | 52.3* | · | · | 12.1 | ·
C=CCC[C@H](Cc1ccc(F)cc1)C(=O)OC[C@@H](Cc1c[nH]c2ccccc12)NC(=O)[C@H](CC=C)CC(=O)N(CCO)Cc1ccccc1 | 65.1* | 0.2 | -9.2 | 13.5 | -0.1
COc1ccc(CNC(=O)[C@]2(C)CCC[C@@]3(C)C4CC[C@@]5(C)C[C@]4(CCC32)CC5=O)cc1 (some centres undefined) | 48.7* | -0.9 | 0.9 | 13.7 | 0.0
COc1ccc(CNC[C@@H](CCCCN(C)Cc2ccc(OC)cc2)N2C[C@H](c3ccccc3)N(CCc3ccc(Cl)c(Cl)c3)C(=O)C2=O)cc1 | · | 28.5* | -15.6 | · | 58.2*
CC(C)(C)c1ccc(OCCn2nc(C(=O)O)c3ccccc3c2=O)cc1 | 49.3* | 0.6 | -14.6 | 5.5 | 5.5
CNc1ncnc2c1ncn2[C@H]1CN(CCc2ccccc2)C[C@@H](CO)O1 | -20.1 | · | · | 20.9 | ·
C#CCNC(=O)C[C@H]1C[C@@]2(C(=O)OC)C(=C[C@H](C(C)(C)C)O[C@@H]2C)N(CCc2ccc(OC)c(OC)c2)C1=O | -11.4 | · | · | 2.3 | ·
NC(=O)c1cnn2c(-c3ccc(Cl)cc3Cl)ccnc12 | · | 0.1 | -12.0 | · | 0.5
Cc1cc(C)c(S(=O)(=O)C(C)C)c(=O)[nH]1 | 11.2 | 0.4 | -3.4 | -0.6 | 1.2
COc1ccc(OC2C(=O)N(Cc3ccc4c(c3)OCO4)C2c2cccs2)cc1 (centres undefined) | 55.9* | 6.4 | -11.4 | 9.3 | 10.8
SMILES | TAAR1 antagonist | OXTR ag | OXTR potentiate | TAAR1 agonist | V1aR counter
COc1ccc(NC(=O)COC(=O)c2cccc(S(=O)(=O)N(C)C)c2)cc1 | 15.2 | · | · | 1.7 | ·
O=C(NC12CC3CC(CC(C3)C1)C2)c1cccc(OC(F)F)c1 | -7.7 | -1.5 | -13.8 | 3.8 | -0.7
CCOC(=O)N(C)[C@H]1C[C@H]2c3[nH]c4c(-c5ccccc5)cccc4c3CCN2C(=O)[C@H]1[C@H](C)O | 13.1 | · | · | 3.1 | ·
COC(=O)[C@H](CCSC)NC(=O)NC1CC1 | -7.5 | 0.9 | 2.7 | -0.2 | 0.3
CCOC(=O)c1cccc(NC(=O)COc2nsnc2N2CCOCC2)c1 | 49.6* | 9.2 | -15.0 | 13.0 | 8.3
O=C(Nc1cccc(S(=O)(=O)N2CCCCC2)c1)c1ccc(S(=O)(=O)C(F)F)cc1 | 52.8* | 8.8 | -14.8 | 10.6 | 9.5
COc1ccc(C2C=C(c3ccc(Br)s3)Nc3ncnn32)cc1OC (centres undefined) | · | 22.8* | -23.4 | · | 16.6
O=C1c2cccc3c(N4CCCCC4)ccc(c23)C(=O)N1c1ccc(O)cc1 | 40.7 | 21.6* | -16.7 | 58.6* | 22.6*
CC1OC(CC(=O)O)CC2=C1C(=O)c1c(O)cccc1C2=O (centres undefined) | 63.2* | · | · | 83.3* | ·
Clc1nssc1=Nc1ccc(Br)cc1 | 32.3 | · | · | 41.9* | ·
CN1Cc2sc(NC(=S)NC(=O)c3ccccc3)c(C#N)c2CC1(C)C | 9.8 | 32.3* | -9.7 | 13.2 | 34.0*
Cc1ccc(NC(=O)C2CCN(S(=O)(=O)c3ccc4c(c3)NC(=O)C(C)S4)CC2)cc1C (centres undefined) | 49.9* | 1.7 | -7.1 | 0.9 | 6.4
O=C1COc2ccc(C(=O)COC(=O)Cc3ccc(Cl)cc3)cc2N1 | 3.1 | 1.5 | -29.9 | 1.5 | 0.4
O=C(c1ccc(NC(=S)NCc2ccc(Cl)cc2)cc1)N1CCCCC1 | 16.6 | 21.3* | -11.7 | 43.7* | 20.7*
COc1ccc(C(=O)NC2CCCc3ccccc32)cc1S(=O)(=O)N1CCOCC1 (centres undefined) | -14.0 | -1.2 | -6.7 | 6.5 | 0.5
COc1ccc(-c2cc(NC(=O)Cc3c(C)[nH]c4ccccc34)ccc2Nc2cccnc2)cc1F | 26.3 | · | · | 2.4 | ·
CCNC(=O)c1cc2c(c(-c3cccc(-c4ccccc4F)c3)n1)[C@H](CCO)N(C(=O)CC)C2 | -11.6 | · | · | 2.0 | ·
COc1ccccc1NC(=O)N(C)C[C@H]1OCc2cn(nn2)CCCC(=O)N([C@H](C)CO)C[C@@H]1C | 6.0 | · | · | 0.6 | ·
C#C[C@]1(O)CC[C@H]2[C@@H]3[C@H](C)CC4=C(CCC(=O)C4)[C@H]3CC[C@@]21C | · | 3.9 | -21.8 | · | 7.5
Cn1ncc2c(Nc3ccc([N+](=O)[O-])cc3)nc(Cl)nc21 | -1.8 | · | · | 40.7* | ·
Cc1ccc(NC(=O)CN(C)C(=O)c2cc(-c3ccco3)nc3ccccc23)cc1 | 1.4 | -1.6 | -15.5 | 11.3 | -0.8
Cc1cccc(C(=O)OCC(=O)c2ccc3c(c2)NC(=O)CO3)c1 | 46.5 | 6.5 | -3.3 | 9.8 | 4.7
Fc1ccc(N2CCN(C(c3cccs3)c3nnnn3CCc3ccccc3)CC2)cc1 (centres undefined) | 5.9 | 1.3 | -12.9 | 2.9 | 0.7
